In assay [1] the target is T1, Phosphatidylinositol 5-phosphate 4-kinase type-2 alpha (Homo sapiens) (UniProt P48426).
T1 sequence (whole entry): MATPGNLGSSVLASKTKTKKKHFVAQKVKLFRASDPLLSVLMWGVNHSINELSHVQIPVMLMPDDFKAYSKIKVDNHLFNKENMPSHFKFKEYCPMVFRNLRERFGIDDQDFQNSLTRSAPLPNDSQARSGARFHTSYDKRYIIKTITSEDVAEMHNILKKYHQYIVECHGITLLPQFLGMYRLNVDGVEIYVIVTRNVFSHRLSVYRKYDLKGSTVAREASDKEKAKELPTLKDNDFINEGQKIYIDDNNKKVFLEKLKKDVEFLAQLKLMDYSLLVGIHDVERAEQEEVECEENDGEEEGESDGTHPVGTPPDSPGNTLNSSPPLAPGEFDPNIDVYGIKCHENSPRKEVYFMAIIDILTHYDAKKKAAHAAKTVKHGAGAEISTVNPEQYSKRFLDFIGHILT
In words: Inhibition of PIP5K2A LIP1 site in human HeLa cells lysate at 50 uM pre incubated for 15 mins followed by ADP acyl phosphate probe addition and measured after 10 mins by LC-MS/MS analysis relative to control. The format is subcellular. Conditions: time 25.0 min.

The target in assay [2] is Cyclin-dependent kinase 5 (Homo sapiens, UniProt Q00535). In words: Inhibition of CDK5 in human HeLa cells lysate pre incubated for 15 mins followed by ATP acyl phosphate probe addition and measured after 10 mins by LC-MS/MS analysis. The format is subcellular. Put shortly:
(§1)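 KiNativ profiling in HeLa lysate (5 mg/mL total protein). Lysate incubated 15 min with inhibitor at 50, 10, 2, 0.8 or 0 μM. ATP or ADP acylphosphate probe then added (5 μM final) and reacted 10 min. Reaction stopped with urea and analysed by targeted MS, using up to four fragment ions per kinase peptide-probe conjugate. % inhibition taken against untreated lysate. Run in duplicate.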

For assay [3], the target named is Mitogen-activated protein kinase kinase kinase 20 (Homo sapiens, UniProt Q9NYL2). The assay is described as follows: Inhibition of ZAK in human HeLa cells lysate at 2 uM pre incubated for 15 mins followed by ATP acyl phosphate probe addition and measured after 10 mins by LC-MS/MS analysis relative to control. It counts as subcellular. Conditions: time 25.0 min.
Mitogen-activated protein kinase kinase kinase 20, sequence (Q9NYL2 2-800 limits assumed): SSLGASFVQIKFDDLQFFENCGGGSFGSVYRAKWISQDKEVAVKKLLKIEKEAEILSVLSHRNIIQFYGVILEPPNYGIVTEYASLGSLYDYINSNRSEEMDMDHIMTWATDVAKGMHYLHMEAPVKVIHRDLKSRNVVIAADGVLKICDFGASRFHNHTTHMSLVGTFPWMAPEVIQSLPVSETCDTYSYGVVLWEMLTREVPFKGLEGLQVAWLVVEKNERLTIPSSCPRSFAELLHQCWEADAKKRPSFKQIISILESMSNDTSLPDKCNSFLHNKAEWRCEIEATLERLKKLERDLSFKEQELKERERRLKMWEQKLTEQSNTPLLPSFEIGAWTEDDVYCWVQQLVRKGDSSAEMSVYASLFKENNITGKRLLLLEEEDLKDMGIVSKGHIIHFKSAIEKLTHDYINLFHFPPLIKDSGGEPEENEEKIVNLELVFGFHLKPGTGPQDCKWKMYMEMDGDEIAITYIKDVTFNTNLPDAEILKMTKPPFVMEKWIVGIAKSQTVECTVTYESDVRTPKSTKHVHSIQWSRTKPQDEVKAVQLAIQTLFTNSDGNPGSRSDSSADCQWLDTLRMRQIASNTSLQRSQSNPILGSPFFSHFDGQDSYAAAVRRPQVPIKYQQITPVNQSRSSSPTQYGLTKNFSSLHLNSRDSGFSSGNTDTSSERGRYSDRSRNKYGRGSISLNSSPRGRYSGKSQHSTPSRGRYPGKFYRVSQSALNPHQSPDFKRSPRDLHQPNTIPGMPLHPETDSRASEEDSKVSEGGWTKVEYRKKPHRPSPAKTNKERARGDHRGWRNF

The next assay deals with eIF-2-alpha kinase GCN2 (Homo sapiens, UniProt Q9P2K8). The assay is described as follows: Inhibition of GCN2 in human HeLa cells lysate at 2 uM pre incubated for 15 mins followed by ATP acyl phosphate probe addition and measured after 10 mins by LC-MS/MS analysis relative to control. The format is subcellular. Conditions: time 25.0 min.
eIF-2-alpha kinase GCN2, sequence (Q9P2K8 whole entry): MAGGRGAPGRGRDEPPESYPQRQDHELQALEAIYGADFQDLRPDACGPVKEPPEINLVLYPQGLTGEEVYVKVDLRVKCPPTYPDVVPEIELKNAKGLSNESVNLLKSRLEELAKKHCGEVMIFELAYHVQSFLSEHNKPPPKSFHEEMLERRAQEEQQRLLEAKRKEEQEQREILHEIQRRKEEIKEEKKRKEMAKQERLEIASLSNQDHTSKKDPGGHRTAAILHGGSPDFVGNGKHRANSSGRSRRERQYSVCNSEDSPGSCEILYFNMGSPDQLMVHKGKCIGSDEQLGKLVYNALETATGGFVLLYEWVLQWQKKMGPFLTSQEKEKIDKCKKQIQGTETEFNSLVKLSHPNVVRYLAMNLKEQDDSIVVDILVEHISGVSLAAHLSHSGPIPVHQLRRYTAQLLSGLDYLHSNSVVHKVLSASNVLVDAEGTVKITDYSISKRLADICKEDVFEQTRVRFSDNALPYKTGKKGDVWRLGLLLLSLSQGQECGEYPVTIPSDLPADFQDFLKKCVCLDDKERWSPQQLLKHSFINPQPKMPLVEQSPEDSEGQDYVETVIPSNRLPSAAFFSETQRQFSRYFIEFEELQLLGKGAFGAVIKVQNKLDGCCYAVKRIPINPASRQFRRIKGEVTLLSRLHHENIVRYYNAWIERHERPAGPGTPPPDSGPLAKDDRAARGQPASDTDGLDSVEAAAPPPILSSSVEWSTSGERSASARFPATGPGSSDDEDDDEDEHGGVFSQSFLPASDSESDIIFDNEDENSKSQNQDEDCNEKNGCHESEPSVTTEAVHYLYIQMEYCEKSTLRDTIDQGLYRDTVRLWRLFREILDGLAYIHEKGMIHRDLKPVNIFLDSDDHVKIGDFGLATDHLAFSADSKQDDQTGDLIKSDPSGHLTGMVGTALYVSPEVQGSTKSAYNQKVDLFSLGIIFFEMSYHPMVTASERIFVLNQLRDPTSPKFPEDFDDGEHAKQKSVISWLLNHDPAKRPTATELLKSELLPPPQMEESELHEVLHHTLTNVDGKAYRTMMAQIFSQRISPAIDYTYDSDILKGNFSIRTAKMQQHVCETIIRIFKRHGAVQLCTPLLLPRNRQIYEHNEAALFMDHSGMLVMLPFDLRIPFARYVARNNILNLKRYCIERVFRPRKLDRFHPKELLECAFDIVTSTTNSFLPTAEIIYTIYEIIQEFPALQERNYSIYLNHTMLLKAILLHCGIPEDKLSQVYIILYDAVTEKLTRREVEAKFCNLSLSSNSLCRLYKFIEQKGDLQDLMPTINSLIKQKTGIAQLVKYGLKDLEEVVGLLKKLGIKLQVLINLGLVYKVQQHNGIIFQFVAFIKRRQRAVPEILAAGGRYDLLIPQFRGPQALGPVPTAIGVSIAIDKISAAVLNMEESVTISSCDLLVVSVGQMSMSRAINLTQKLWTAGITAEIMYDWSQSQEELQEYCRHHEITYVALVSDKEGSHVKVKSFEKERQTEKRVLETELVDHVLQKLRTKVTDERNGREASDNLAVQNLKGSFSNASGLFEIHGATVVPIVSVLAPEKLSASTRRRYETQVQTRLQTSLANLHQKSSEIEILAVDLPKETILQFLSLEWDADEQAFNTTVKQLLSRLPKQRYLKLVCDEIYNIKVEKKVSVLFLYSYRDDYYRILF
The target in assay [4] is Cyclin-dependent kinase 2 (Homo sapiens, UniProt P24941). In words: Inhibition of CDK2 in human HeLa cells lysate at 10 uM pre incubated for 15 mins followed by ADP acyl phosphate probe addition and measured after 10 mins by LC-MS/MS analysis relative to control. It counts as subcellular. Conditions: time 25.0 min. Put shortly: as §1
Assay [5] addresses Phosphatidylinositol 4-kinase beta (Homo sapiens, UniProt Q9UBF8). In words: Inhibition of PIK4CB in human HeLa cells lysate pre incubated for 15 mins followed by ATP acyl phosphate probe addition and measured after 10 mins by LC-MS/MS analysis. The format is subcellular.
Assay [6] concerns the target Cyclin-dependent kinase 7 (Homo sapiens, UniProt P50613). The assay is described as follows: Inhibition of CDK7 in human HeLa cells lysate at 2 uM pre incubated for 15 mins followed by ATP acyl phosphate probe addition and measured after 10 mins by LC-MS/MS analysis relative to control. The format is subcellular. Conditions: time 25.0 min. The procedure, abridged: as §1

A further assay addresses Aurora kinase A (Homo sapiens, UniProt O14965). The assay is described as follows: Inhibition of AURA in human HeLa cells lysate pre incubated for 15 mins followed by ATP acyl phosphate probe addition and measured after 10 mins by LC-MS/MS analysis. It counts as subcellular. The procedure, abridged:
(§2)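 KiNativ-type profiling in HeLa lysate (5 mg/mL total protein). Lysate preincubated 15 min with inhibitor at 50, 10, 2, 0.8 or 0 μM, then ATP or ADP acylphosphate probe added (5 μM final) for 10 min. Reaction stopped with urea and analysed by targeted MS, using up to four fragment ions per kinase peptide-probe conjugate. % inhibition calculated against untreated lysate. Duplicate reactions.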

The target of assay [7] is Serine/threonine-protein kinase MRCK beta (Homo sapiens, UniProt Q9Y5S2). The assay is described as follows: Inhibition of MRCKB in human HeLa cells lysate at 50 uM pre incubated for 15 mins followed by ATP acyl phosphate probe addition and measured after 10 mins by LC-MS/MS analysis relative to control. Conditions: time 25.0 min. The format is subcellular.
Assay [8] deals with Serine/threonine-protein kinase Aurora (Homo sapiens, UniProt Q96GD4+Q9UQB9+O14965). The assay is described as follows: Inhibition of AURA/AURB/AURC in human HeLa cells lysate pre incubated for 15 mins followed by ATP acyl phosphate probe addition and measured after 10 mins by LC-MS/MS analysis. It counts as subcellular. Put shortly:
as §2

The target in assay [9] is T2, Aurora kinase A (Homo sapiens) (UniProt O14965).
T2 sequence (whole entry): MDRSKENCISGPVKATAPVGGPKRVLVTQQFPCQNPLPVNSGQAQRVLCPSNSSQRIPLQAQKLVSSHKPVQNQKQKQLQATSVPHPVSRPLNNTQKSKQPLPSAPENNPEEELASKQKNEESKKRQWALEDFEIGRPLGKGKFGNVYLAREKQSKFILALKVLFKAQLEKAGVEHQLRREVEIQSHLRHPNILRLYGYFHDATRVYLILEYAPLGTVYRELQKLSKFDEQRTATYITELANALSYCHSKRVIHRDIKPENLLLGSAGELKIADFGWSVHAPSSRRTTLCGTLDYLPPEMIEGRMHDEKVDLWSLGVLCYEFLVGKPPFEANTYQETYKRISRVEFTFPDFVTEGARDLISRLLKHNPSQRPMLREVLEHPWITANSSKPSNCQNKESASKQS
The assay is described as follows: Inhibition of AurA in human HeLa cells lysate at 10 uM pre incubated for 15 mins followed by ATP acyl phosphate probe addition and measured after 10 mins by LC-MS/MS analysis relative to control. The format is subcellular. Conditions: time 25.0 min. The procedure, abridged: as §2

Assay [10] is described as follows: Inhibition of SRC/FYN/YES in human HeLa cells lysate at 10 uM pre incubated for 15 mins followed by ATP acyl phosphate probe addition and measured after 10 mins by LC-MS/MS analysis relative to control. Particulars: 25 min, condition cancer.
The target of assay [11] is Mitogen-activated protein kinase kinase kinase 11 (Homo sapiens, UniProt Q16584). In words: Inhibition of MLK3 in human HeLa cells lysate at 50 uM pre incubated for 15 mins followed by ATP acyl phosphate probe addition and measured after 10 mins by LC-MS/MS analysis relative to control. Particulars: time 25.0 min. It counts as subcellular.
Mitogen-activated protein kinase kinase kinase 11, sequence (Q16584 whole entry, looked up): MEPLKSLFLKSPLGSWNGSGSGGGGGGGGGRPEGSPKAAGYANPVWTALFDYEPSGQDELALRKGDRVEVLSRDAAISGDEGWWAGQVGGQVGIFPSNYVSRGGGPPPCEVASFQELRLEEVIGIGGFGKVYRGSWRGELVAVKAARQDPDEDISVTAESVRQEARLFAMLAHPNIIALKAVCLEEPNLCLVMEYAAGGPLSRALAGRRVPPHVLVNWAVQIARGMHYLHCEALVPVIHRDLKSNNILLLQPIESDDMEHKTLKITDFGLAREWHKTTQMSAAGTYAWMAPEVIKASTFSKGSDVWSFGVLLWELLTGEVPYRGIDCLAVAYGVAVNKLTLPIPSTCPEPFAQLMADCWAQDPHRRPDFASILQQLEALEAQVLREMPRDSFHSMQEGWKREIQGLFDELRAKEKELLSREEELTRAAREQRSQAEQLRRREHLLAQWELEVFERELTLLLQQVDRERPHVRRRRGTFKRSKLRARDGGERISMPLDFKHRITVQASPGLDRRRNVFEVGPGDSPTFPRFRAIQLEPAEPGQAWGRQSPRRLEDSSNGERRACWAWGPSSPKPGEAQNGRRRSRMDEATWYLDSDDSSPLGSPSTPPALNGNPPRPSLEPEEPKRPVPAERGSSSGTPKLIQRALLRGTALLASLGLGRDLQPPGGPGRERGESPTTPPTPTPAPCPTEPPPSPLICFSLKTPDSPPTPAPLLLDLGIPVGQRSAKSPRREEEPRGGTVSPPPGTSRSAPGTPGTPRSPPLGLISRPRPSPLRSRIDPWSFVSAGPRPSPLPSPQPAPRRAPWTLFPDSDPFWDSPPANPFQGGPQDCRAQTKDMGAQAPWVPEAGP

Cyclin-dependent kinase 5, sequence (Q00535 whole entry, the tested form may be a part): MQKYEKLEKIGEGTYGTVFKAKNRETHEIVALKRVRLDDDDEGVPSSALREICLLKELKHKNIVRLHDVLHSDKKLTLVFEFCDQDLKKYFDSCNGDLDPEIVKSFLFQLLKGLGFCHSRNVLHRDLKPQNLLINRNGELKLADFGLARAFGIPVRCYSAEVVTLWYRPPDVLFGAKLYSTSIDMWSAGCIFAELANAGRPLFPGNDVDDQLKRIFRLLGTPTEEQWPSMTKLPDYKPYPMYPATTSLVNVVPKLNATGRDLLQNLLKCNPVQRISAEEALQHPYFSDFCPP
Cyclin-dependent kinase 7, sequence (P50613 whole entry): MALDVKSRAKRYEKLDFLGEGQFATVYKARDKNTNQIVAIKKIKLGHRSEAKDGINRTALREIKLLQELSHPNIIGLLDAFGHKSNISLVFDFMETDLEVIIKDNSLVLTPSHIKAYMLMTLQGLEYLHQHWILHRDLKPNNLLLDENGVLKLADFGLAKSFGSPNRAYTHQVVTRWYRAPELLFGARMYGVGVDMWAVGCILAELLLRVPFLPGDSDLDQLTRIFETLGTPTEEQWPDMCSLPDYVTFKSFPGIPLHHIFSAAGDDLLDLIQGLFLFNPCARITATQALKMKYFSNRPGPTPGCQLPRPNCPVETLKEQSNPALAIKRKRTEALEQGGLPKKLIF
Phosphatidylinositol 4-kinase beta, sequence (Q9UBF8 whole entry): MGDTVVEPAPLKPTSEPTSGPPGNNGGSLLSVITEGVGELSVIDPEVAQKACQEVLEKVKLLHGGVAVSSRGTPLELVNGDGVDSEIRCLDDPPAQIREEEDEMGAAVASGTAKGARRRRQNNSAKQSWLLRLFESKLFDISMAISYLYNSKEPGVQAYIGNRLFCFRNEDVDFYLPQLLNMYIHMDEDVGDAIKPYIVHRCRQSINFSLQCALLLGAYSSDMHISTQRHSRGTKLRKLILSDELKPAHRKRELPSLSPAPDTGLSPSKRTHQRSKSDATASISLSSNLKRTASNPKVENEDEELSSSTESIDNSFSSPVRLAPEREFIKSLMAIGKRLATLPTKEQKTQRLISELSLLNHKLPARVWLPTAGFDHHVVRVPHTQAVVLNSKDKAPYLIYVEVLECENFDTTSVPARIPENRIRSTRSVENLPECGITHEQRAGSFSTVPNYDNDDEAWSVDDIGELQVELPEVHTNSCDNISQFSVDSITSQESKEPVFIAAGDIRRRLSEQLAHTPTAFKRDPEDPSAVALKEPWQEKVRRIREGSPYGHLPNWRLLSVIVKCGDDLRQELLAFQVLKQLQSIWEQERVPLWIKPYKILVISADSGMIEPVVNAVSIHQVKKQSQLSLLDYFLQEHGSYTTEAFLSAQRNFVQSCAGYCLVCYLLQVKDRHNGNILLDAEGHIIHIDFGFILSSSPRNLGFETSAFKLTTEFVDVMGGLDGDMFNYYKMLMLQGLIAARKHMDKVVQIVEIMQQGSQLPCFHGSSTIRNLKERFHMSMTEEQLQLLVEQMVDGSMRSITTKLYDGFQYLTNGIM

`CCOc1cc(N2CCC(O)CC2)ccc1Nc1ncc2c(n1)N(C)c1ccccc1C(=O)N2C`: the inhibition in assay [1] was 16.2%; in assay [3], 31.5%; on eIF-2-alpha kinase GCN2, 0.2%; in assay [4], -3.8%; in [6], -7.9%; in assay [7], -5%. Also, the values for the inhibition in [9] and in assay [11] were 2.3% and -7.8%, respectively. For the same compound, the IC50 is > 50 µM in [2], 34 µM in assay [5], > 50 µM on Aurora kinase A and > 50 µM in assay [8]. For the same compound, in assay [10], the inhibition at 10 µM is -68.3%.

For orientation: inhibition means the drop in the measured response relative to a control, in per cent. As a reminder, the IC50 is the concentration needed to halve the response being measured.

The values above are taken from ChEMBL document CHEMBL5661979, “Pharmacological inhibition of BMK1 suppresses tumor growth through promyelocytic leukemia protein” (Cancer Cell, 2010).
